# Screening data as filed in PubChem BioAssay.
# EP2 mod: modulators of human EP2 prostaglandin E2 receptor | P43116 | EP2-expressing cells, cAMP HTRF FRET, PGE2 co-stimulation | induction, % at 25 µM | 0.83% of 260,000 active;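 active = compounds whose cAMP rise, as percent of the full-agonist control response, exceeds 60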;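 also: rat C6 glioma line stably carrying human EP2 under a CMV promoter; the protocol text gives 20 µM as final concentration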
# EP2 antag: inhibitors of human EP2 prostaglandin E2 receptor; C6 glioma cells expressing human EP2, cAMP TR-FRET; cells stimulated with saturating PGE2; inhibition, % at 25 µM; 0.52% of 260,000 active;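 active = percent inhibition above 40 after rounding to a whole number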;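 also: rat C6 glioma host cells with rolipram phosphodiesterase inhibitor present; the protocol text gives 20 µM as final concentration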
# NPY-Y2 antag: blocks the human neuropeptide Y Y2 receptor. NPY-Y2 expressing cells, antagonist mode. P49146. 0.99% of 140,000 active. inhibition, % at 2.7 µM; in the data active = inhibition above about 17%
# Target sequence (P49146 whole entry, looked up): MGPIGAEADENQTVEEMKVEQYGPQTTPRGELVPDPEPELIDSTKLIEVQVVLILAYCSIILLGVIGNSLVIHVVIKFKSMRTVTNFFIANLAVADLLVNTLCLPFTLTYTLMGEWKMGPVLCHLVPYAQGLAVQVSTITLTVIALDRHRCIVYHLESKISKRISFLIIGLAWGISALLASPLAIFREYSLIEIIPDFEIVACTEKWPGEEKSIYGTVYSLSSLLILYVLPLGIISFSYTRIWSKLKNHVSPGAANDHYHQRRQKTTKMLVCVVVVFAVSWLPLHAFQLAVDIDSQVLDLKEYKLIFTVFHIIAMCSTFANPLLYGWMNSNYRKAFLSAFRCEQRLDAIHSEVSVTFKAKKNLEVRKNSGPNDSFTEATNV
# NPY-Y1 PAM-ag: potentiates or activates human NPY-Y1 receptor; P25929; activation, % at 3.6 µM; NPY-Y1 expressing cells, potentiator/agonist activation; AID 1304; 0.37% of 220,000 active; in the data active = activation above about 33%, passing the limit was not always enough;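 also: cells stimulated with NPY at EC10 then isoproterenol at EC100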
# NPY-Y1 antag: blocks the human neuropeptide Y Y1 receptor. inhibition, % at 3.6 µM. 1% of 200,000 active. HEK293-CNG Y1 cells, membrane potential fluorescence; NPY at EC95, then isoproterenol. P25929;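 active = inhibition above the campaign mean inhibition of all tested compounds plus 3 SD, cut at about 20% in these data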
#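 Material: HEK293 cells with Y1 receptor plus CNG channel; times: compound incubation 1 h at room temperature, readout 45 min post-stimulation; signal: fluorescence, membrane potential probe; read-out basis: fluorescence ratio normalized to % inhibition between controls; benchmarks: full-block control isoproterenol-only wells, zero-block control NPY plus isoproterenol wells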
# NPY-Y2 PAM-ag: human NPY-Y2 potentiation or agonism, primary screen | cells expressing NPY-Y2, potentiator/agonist read-out | P49146 | activation, % at 3.6 µM | 0.45% of 220,000 active | AID 1359; in the data active = activation above about 27%;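 also: cells stimulated with NPY near EC25 plus isoproterenol at EC100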
# A number is an active result; i = inactive; nt = no result given; ! = not active in a repeat. Shown are actives, neighbours in structure and some others; about 2.8% of the full set was active somewhere.
SMILES,EP2 mod,EP2 antag,NPY-Y2 antag,NPY-Y1 PAM-ag,NPY-Y1 antag,NPY-Y2 PAM-ag
CCc1cc2ccc(OC)cc2nc1SCC(=O)Nc1ccccc1C,80,i,nt,nt,nt,nt
Cc1noc(C)c1S(=O)(=O)N(C)CC(=O)NCc1ccccc1,i,i,i,i,i,i
O=C(N=c1ccn(-c2nc3ccccc3nc2NS(=O)(=O)c2ccc(Cl)cc2)cc1)c1cccs1,i,48,nt,i,nt,i
Oc1ccc(NCc2ccccc2OCc2ccccc2F)cc1,i,i,i,i,i,i
Cc1ccccc1N(CC(=O)NC1CCCC1)C(=O)c1nsc(Cl)c1Cl,i,i,nt,nt,nt,nt
Cc1ccc(CNC(=O)CSc2nc3c(sc4ccccc43)c(=O)n2CCCN2CCCC2)cc1,i,i,nt,i,21,i
CCC1CN(C)C2Cc3c([nH]c4ccccc34)C(=O)CC1C2C(=O)OC (centres undefined),i,i,nt,i,nt,i
Cc1cc(OCC(=O)Nc2sc3c(c2C(N)=O)CCC3)ccc1Cl,i,i,nt,nt,nt,nt
COc1ccc(N2CCN(CC(O)c3cn(C)c4ccccc34)CC2)cc1 (centres undefined),i,i,nt,nt,nt,nt
Cc1cc2c(s1)c1cnn(CC(=O)NC3CCCCC3C)c(=O)c1n2C (centres undefined),i,nt,nt,nt,nt,nt
CC1CCCc2sc3nc(NCc4ccco4)n4ncnc4c3c21 (centres undefined),i,i,28,i,39,i
CCNS(=O)(=O)c1ccc(NC(=O)Cc2ccc(F)cc2)cc1,i,i,i,i,i,i
CCCC(c1nnnn1C(C)(C)C)N(Cc1ccco1)Cc1cc2cc(C)ccc2[nH]c1=O (centres undefined),66,i,nt,nt,nt,nt
CC(C)[C@H]1CN(Cc2ccco2)CCN1Cc1nnnn1Cc1ccc2c(c1)OCO2,i,nt,nt,nt,nt,nt
CC1CC(=O)NN=C1c1cccs1 (centres undefined),i,i,nt,i,nt,i
CCc1nc(NC(=O)c2ccc3nc(C)sc3c2)n[nH]1,i,i,nt,nt,nt,nt
COc1ccc(C(=O)N2CCN(C(=O)CCC3CCCC3)CC2)cc1,i,i,nt,nt,nt,nt
CN(CCc1ccccn1)c1ccc2c(c1)Cc1ccccc1-2,i,52,nt,nt,nt,nt
Cc1ccc(C)c(Nc2ncnc(N)c2[N+](=O)[O-])c1,i,i,i,i,i,i
Cc1cc(OCC(O)CNC(C)(C)C)ccc1Cl (centres undefined),i,i,nt,110,i,102
CC(=O)c1ccc(N(C(=O)CS(=O)CC(=O)Nc2ccc(F)cc2)C(C(=O)NC2CCCCC2)c2cccs2)cc1 (centres undefined),i,i,i,i,i,i
CC(=O)c1ccc(N(C(=O)Cc2cccs2)C(C(=O)NC2CCCCC2)c2cccs2)cc1 (centres undefined),i,67,nt,nt,nt,nt
COc1ccc2cc3cc(C(=O)NCCN4CCN(c5ccccc5F)CC4)oc3nc2c1,i,nt,i,i,i,i
COc1ccc(-c2noc(-c3ccccc3C(=O)Nc3cccnc3)n2)cc1OC,i,i,i,i,i,i
c1ccc(CNc2ncnc3sc4c(c23)CCCC4)nc1,i,i,nt,i,i,i
SMILES,EP2 mod,EP2 antag,NPY-Y2 antag,NPY-Y1 PAM-ag,NPY-Y1 antag,NPY-Y2 PAM-ag
O=C(NC1CCCC1)C1CCCN1C(=O)NCc1ccccc1 (centres undefined),i,i,nt,nt,nt,nt
NCCC1([N+](=O)[O-])CCNCC1,i,50,nt,nt,nt,nt
COc1cccc(-n2c(=O)[nH]c3c(C(N)=O)nc(-c4cccnc4)nc32)c1,i,nt,nt,nt,nt,nt
Cc1ccc2c(c1)N(CC(=O)OC(CC(C)C)C(=O)NC1CCCC1)C(=O)CO2 (centres undefined),i,i,21,i,33,i
Cc1cc(Cl)ccc1Nc1sc(C(=O)c2cc3cc(Cl)ccc3o2)c(N)c1C#N,i,51,nt,nt,nt,nt
COc1ccc(S(=O)(=O)Nc2ccc(F)cc2)cc1N(C)S(=O)(=O)c1ccc(Cl)cc1,i,i,i,i,i,i
Cn1c(SCC(=O)N2CCCCC2)nc2ccccc2c1=O,i,i,nt,nt,nt,nt
COC(=O)N(NC(=O)C(O)(c1ccccc1)c1ccccc1)c1ccc(C)cc1,i,i,21,i,31,i
Cc1cccnc1NC1CCCCC1,i,i,nt,i,i,i
Cc1ccc(S(=O)(=O)N2CCSC2)cc1C,i,109!,i,i,i,i
Cc1ccccc1NC(=S)N(C)Cc1cccs1,i,i,i,104,i,101
CCC(C)(C(=O)NC1CCCCC1)N(Cc1ccco1)C(=O)c1ccc2c(c1)OCO2 (centres undefined),i,i,43,i,49,i
COc1cccc(C2c3c(oc4ccccc4c3=O)C(=O)N2CCCN(C)C)c1OC (centres undefined),i,i,i,i,i,i
Cc1nc(-c2ccccn2)sc1C(=O)Nc1ccc(Cl)c(Cl)c1,i,52,i,i,i,i
O=C(NCCNCc1ccc(Cl)cc1)c1cccs1,i,i,nt,nt,nt,nt
COc1ccc(C(=O)[C@H](Br)[C@H](Br)C(=O)O)cc1,i,42,nt,nt,nt,nt
CCCSc1nc(N2CCOCC2)c2c(c1C#N)CC(C)(C)SC2,65,i,i,i,i,i
CN1CCN(Cc2nc3ccccc3c(=O)n2Cc2nc(-c3ccc([N+](=O)[O-])cc3)cs2)CC1,i,49,i,i,i,i
CC(C)CCNC(=O)C(c1ccco1)N(Cc1cccs1)C(=O)Cn1nnc2ccccc21 (centres undefined),i,i,i,i,24,i
CCCn1c(CCC(=O)O)nc2cc(S(=O)(=O)N(CC)CC)ccc21,i,i,nt,i,nt,i
COc1cc2[nH]c(=O)c(C(=O)NCc3ccc(Cl)cc3)c(O)c2cc1OC,i,i,nt,nt,nt,nt
N#C/C(=C\c1ccc(F)cc1)c1nc(-c2ccco2)cs1,61,i,i,i,i,i
COCCn1c(SCC#N)nnc1-c1ccc(OC)cc1,i,123,i,i,i,i
CCC(=O)Nc1ccc(Cl)cn1,i,i,nt,nt,nt,nt
O=C(N/N=C/c1ccc(-c2ccc(Br)cc2)o1)c1ccc2c(c1)OCO2,i,i,nt,i,21,i
SMILES,EP2 mod,EP2 antag,NPY-Y2 antag,NPY-Y1 PAM-ag,NPY-Y1 antag,NPY-Y2 PAM-ag
COc1ccc(C)cc1NC(=O)CSc1nc2cc(C)c(C)cc2cc1C,i,i,nt,nt,nt,nt
S=C1NCN(CCc2ccccc2)CN1Cc1ccccc1,i,i,nt,i,nt,i
CC[C@H]1CN(C)[C@@H]2Cc3c([nH]c4ccccc34)C(=O)C[C@H]1[C@H]2C(=O)OC,i,52,nt,nt,nt,nt
COc1cc(/C=C2\C(=O)NN(c3cccc(Cl)c3)C2=O)cc(OC)c1OC,i,i,nt,nt,nt,nt
O=C(O)[C@H]1CCCC[C@@H]1c1c2ccc(=O)c(O)c-2oc2c(O)c(O)ccc12,i,42,nt,nt,nt,nt
CCc1ccc(OCC(O)CNC(C)(C)C)cc1 (centres undefined),i,i,i,93,i,96
Cc1ccccc1Cn1c(=N)n(CC(O)c2ccco2)c2ccccc21 (centres undefined),i,i,23,i,25,i
COc1cc(N=Nc2cccc(S(N)(=O)=O)c2)c2ccccc2c1N,i,79!,nt,61,nt,52
COc1ccc(CCNC(=O)C2CCN(c3ncccn3)CC2)cc1OC,i,i,nt,nt,nt,nt
